Bioassay records: PubChem, Broad Institute
T cruzi growth-1: T. cruzi proliferation inhibition; T. cruzi beta-gal in NIH3T3, GalScreen luminescence, 90 h; inhibition, % at 8.34 µM; 5.9% of 77,000 active;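 active = mean inhibition above about 93%, with at least 55% of replicates each passing it, limit read from the data, passing the limit was not always enough; inconclusive = only one of those two conditions holds; inactive = neither condition holds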
KDM4C inh: blocks human GASC-1 (KDM4C) demethylase activity; AID 720574; inhibition, % at 12.5 µM; 0.15% of 96,000 active; GST-KDM4C 2-372, H3K9me3 peptide, LANCE TR-FRET;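 active = mean replicate inhibition above about 25%, with at least 55% of replicates also reaching it, limit read from the data, passing the limit was not always enough; inconclusive = only one of those two conditions met; inactive = neither condition met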
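System – N-terminal GST-fused human GASC-1 (KDM4C) fragment, residues 2-372 · Input – enzyme final amount 10 nM · Technique – LANCE TR-FRET, Eu antibody, ULight-streptavidin, EDTA, ex 340 nm, em 618/671 nm · Medium – HEPES buffer, pH 7.5, plus ascorbate · Incubation – enzyme reaction 30 min, then detection 60 min, both room temperature · Reagent – H3K9me3 peptide with Fe(II)/2OG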
Pf Dd2 growth: P. falciparum Dd2 growth inhibition; activity change, % at 10 µM; 2.3% of 94,000 active; AID 1159554; SYBR Green, 72 h; hits give low values; in the data active = activity change below about -80%; inconclusive = no clear call, values can overlap the other calls
IDH1 mut inh: IDH1 R132H (human) inhibition; IDH1 R132H reductase, diaphorase/resazurin fluorescence, 60 min; inhibition, % at 10 µM; 0.18% of 70,000 active; AID 624101; in the data active = inhibition above about 34%; inconclusive = no clear call, values can overlap the other calls; inactive = below about 11%;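 note: 0% = DMSO and 100% = no enzyme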
Target sequence (O75874 whole entry R132H): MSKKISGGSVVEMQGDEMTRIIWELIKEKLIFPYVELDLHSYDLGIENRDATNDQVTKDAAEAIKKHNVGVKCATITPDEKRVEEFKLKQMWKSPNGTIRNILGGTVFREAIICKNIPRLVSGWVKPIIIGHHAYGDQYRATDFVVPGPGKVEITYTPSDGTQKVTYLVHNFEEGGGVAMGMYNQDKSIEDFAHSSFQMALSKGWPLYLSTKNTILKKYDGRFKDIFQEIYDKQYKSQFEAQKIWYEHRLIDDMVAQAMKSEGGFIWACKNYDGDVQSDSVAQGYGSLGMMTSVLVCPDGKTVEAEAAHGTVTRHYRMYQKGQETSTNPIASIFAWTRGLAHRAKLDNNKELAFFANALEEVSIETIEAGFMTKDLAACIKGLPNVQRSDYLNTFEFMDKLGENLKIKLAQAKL
T cruzi growth-2: inhibitors of T. cruzi proliferation; shares compounds with T cruzi growth-1; T. cruzi beta-gal in NIH3T3, GalScreen luminescence, 90 h; inhibition, % at 8.35 µM; 72% of 5,600 active; AID 651739;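 active = mean replicate inhibition above about 95% and at least 55% of replicates individually reaching it, limit read from the data; inconclusive = only one of the two criteria is met; inactive = neither criterion is met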
T cruzi growth-3: inhibitors of T. cruzi proliferation; shares compounds with T cruzi growth-1; T. cruzi beta-gal in NIH3T3, GalScreen luminescence, 90 h; inhibition, % at 2.09 µM; 21% of 5,600 active;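 active = mean inhibition above about 95%, with at least 55% of replicates also reaching it, limit read from the data; inconclusive = meets just one of the two conditions; inactive = meets neither condition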;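 note: plate controls were neutral control median for no effect and positive control median for full effect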
3T3 cytotox: kills mouse NIH/3T3 fibroblasts | shares compounds with T cruzi growth-1 | NIH/3T3 viability, CellTiter-Glo ATP luminescence, 90 h | cytotoxicity (signal decrease), % at 8.35 µM | 14% of 5,600 active | AID 651742;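 active = mean signal decrease across replicates above about 35% based on untreated-well scatter, with enough replicates individually passing, limit read from the data; inconclusive = no rule stated though some were filed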;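 note: 0% = median of neutral control wells and 100% = median of positive control wells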
NIH3T3 tox 2: NIH/3T3 (mouse) viability loss; inhibition, % at 24.9 µM; shares compounds with T cruzi growth-1; 56% of 5,600 active; NIH/3T3 viability, CellTiter-Glo ATP luminescence, 90 h;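 active = mean loss of cell viability signal at or above a set limit, and enough replicates individually reaching it; inconclusive = meets only the mean limit or only the replicate share; inactive = meets neither condition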;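 note: 0% = median of neutral control wells and 100% = median of positive control wells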
Numbers without * were called inactive; u = inconclusive; x = no result shown. Sampled rows, rich in hits. Any-hit rate of the full collection: about 5.8%.

SMILES | T cruzi growth-1 | KDM4C inh | Pf Dd2 growth | IDH1 mut inh | T cruzi growth-2 | T cruzi growth-3 | 3T3 cytotox | NIH3T3 tox 2
C[C@@H]1CCCCO[C@H](CN(C)Cc2ccccc2)[C@@H](C)CN([C@@H](C)CO)C(=O)c2cc(NS(=O)(=O)c3ccc(Cl)cc3)ccc2O1 | 105.9* | -0.4 | -42.5 | x | 95.2* | 75.9 | 27.1 | 103.7*
C/C=C/c1ccc([C@H]2[C@@H](CO)N3CCCCN(S(=O)(=O)c4cccc(C)c4)C[C@@H]23)cc1 | 110.6* | -0.7 | -7.3 | x | 112.4* | 68.8 | 10.2 | 80.0*
C[C@H]1CN([C@@H](C)CO)C(=O)Cc2cc(NS(=O)(=O)c3cn(C)cn3)ccc2O[C@H]1CN(C)Cc1ccc(Oc2ccccc2)cc1 | -0.3 | 0.2 | 0.5 | -4.4 | x | x | x | x
CO[C@@H]1CN(C)C(=O)c2cc(NC(=O)NC3CCCC3)ccc2OC[C@@H](C)N(CC2CC2)C[C@@H]1C | x | -0.3 | 28.5 | x | x | x | x | x
CCc1cnc(N2[C@@H](C#N)[C@H](c3ccc(C#Cc4ccccc4F)cc3)[C@@H]2CO)s1 | 110.1* | -1.3 | -44.3 | x | 105.1* | 94.3 | 10.7 | 1.6
O=C(C[C@H]1CC[C@H]2[C@@H](COC[C@@H](O)CN2Cc2ccc(Cl)cc2)O1)NCCc1ccccc1 | 20.7 | -3.3 | x | x | x | x | x | x
COc1ccc(CN(C)C[C@H]2OCCCC[C@@H](C)Oc3ccc(NC(=O)Nc4ccc(OC)cc4)cc3C(=O)N([C@@H](C)CO)C[C@H]2C)cc1 | 104.5* | -1.1 | -56.8 | 0.7 | 103.3* | 46.8 | 11.1 | 105.7*
CN(C)CC#Cc1ccc([C@@H]2[C@H](CO)N3CCCCN(C(=O)Nc4cc(F)ccc4F)C[C@@H]23)cc1 | u | 3.9 | -38.9 | x | 93.0 | 72.6 | 9.4 | 98.0*
COc1ccc(C#Cc2ccc3c(c2)O[C@H](CN(C)C(=O)Nc2cccc(OC)c2)[C@H](C)CN([C@@H](C)CO)S3(=O)=O)cc1 | 116.5* | -2.7 | -86.4* | x | 111.0* | 104.3* | 12.7 | 9.0
C[C@@H]1CN([C@H](C)CO)C(=O)c2cc(NC(=O)NC3CCCCC3)ccc2O[C@@H](C)CCCCO[C@@H]1CN(C)Cc1ccccc1 | 113.4* | 0.3 | -46.7 | 3.0 | 108.1* | 54.3 | -13.2 | 31.4*
COc1ccc(CN(C)C[C@@H]2OCCCC[C@@H](C)Oc3ccc(NS(=O)(=O)c4ccccc4)cc3C(=O)N([C@H](C)CO)C[C@@H]2C)cc1 | -99.4 | 0.2 | -24.7 | x | x | x | x | x
CN1c2ccc(-c3ccc(F)cc3)cc2[C@@H]2[C@@H](CCN2C(=O)Cc2cccnc2)[C@@H]1CO | u | -0.1 | -62.6 | x | 106.4* | 62.3 | -13.4 | -6.3
CN1c2ccc(-c3ccccc3)cc2[C@@H]2[C@@H](CCN2C(=O)Cc2ccccc2)[C@@H]1CO | 101.8* | -1.8 | 10.3 | x | 103.1* | 110.8* | -14.7 | 105.6*
C[C@H](CO)N1C[C@H](C)[C@H](CN(C)S(=O)(=O)c2ccc(Cl)cc2)OCCCC[C@H](C)Oc2ccc(NS(=O)(=O)c3cccs3)cc2C1=O | 111.1* | 0.5 | x | x | 96.9* | 44.8 | -24.5 | -46.1
C/C=C/c1ccc2c(c1)O[C@H](CN(C)Cc1cncnc1)[C@@H](C)CN([C@H](C)CO)S2(=O)=O | x | -0.3 | 14.1 | -0.1 | x | x | x | x
Cc1noc(C)c1S(=O)(=O)N(C)C[C@@H]1OCCCC[C@H](C)Oc2ccc(NC(=O)Cc3ccccc3)cc2C(=O)N([C@H](C)CO)C[C@@H]1C | 3.8 | -0.4 | -53.4 | x | x | x | x | x
CO[C@H]1CN(C)C(=O)c2cc(NC(=O)Nc3cccc(F)c3)ccc2OC[C@@H](C)NC[C@H]1C | 4.8 | -0.9 | -9.2 | -0.1 | x | x | x | x
C[C@@H]1CN([C@H](C)CO)C(=O)c2ccccc2-c2ccccc2CO[C@H]1CN(C)S(=O)(=O)c1cccc(C#N)c1 | u | -1.2 | -56.3 | x | 47.5 | 28.0 | 5.0 | 22.4
